These results are taken from ChEMBL document CHEMBL1795226, “Generation of novel radiolabeled opiates through site-selective iodination” (Bioorg Med Chem Lett, 2011).

Assay [1] concerns the target T1, Mu-type opioid receptor (Homo sapiens, UniProt P35372). Description: Displacement of [3H]-DAMGO from MOR-1 expressed in CHO cells after 150 mins. The class given is cell-based. A digest of the protocol: (§1)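 Competition binding in membranes of CHO cells stably transfected with MOR-1, DOR-1 or KOR-1. Tracers were 1 nM 3H-DAMGO (MOR-1), 3H-DPDPE (DOR-1) or 3H-U69,593 (KOR-1). IC50 came from nonlinear regression and was converted to Ki. Values are the mean ± SEM of at least three independent replications.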

Assay [2] has as its target T2, Kappa-type opioid receptor (Homo sapiens, UniProt P41145). Description: Displacement of [3H]-U69593 from KOR-1 expressed in CHO cells after 60 mins. The assay is classed as cell-based. In a few lines: as §1
Assay [3] has as its target T3, Delta-type opioid receptor (Homo sapiens, UniProt P41143). The assay can be described thus: Displacement of [3H]-DPDPE from DOR-1 expressed in CHO cells after 60 mins. The class given is cell-based. In a few lines:
as §1
(In general: Displacement assays read how much labelled ligand stays bound in the presence of the test substance.)

Assay [4] deals with T1, Mu-type opioid receptor. The assay can be described thus: Binding affinity to MOR-1 expressed in CHO cells after 90 mins. The note with it: for Bmax: tested as the 125I-labelled form. The assay is classed as cell-based. In a few lines: (§2)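 Saturation binding of the carrier-free 125I-radioligand (KD) in membranes of CHO cells stably transfected with the named opioid receptor. For one DOR-1 saturation, specific activity was diluted 10-fold to allow higher ligand concentrations. Curves were fit to a single site by nonlinear regression. KD is the mean ± SEM of at least 3 independent determinations.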

Assay [5] has as its target T2, Kappa-type opioid receptor. The assay can be described thus: Binding affinity to KOR-1 expressed in CHO cells after 90 mins. The following applies: for Bmax: tested as the 125I-labelled form. The class given is cell-based. In a few lines: as §2
Assay [6] addresses T3, Delta-type opioid receptor. The assay can be described thus: Binding affinity to DOR-1 expressed in CHO cells after 90 mins. The class given is cell-based. The note with it: for Bmax: tested as the 125I-labelled form. In a few lines:
as §2

Assay [7] has as its target T1, Mu-type opioid receptor. The assay can be described thus: biochemical. The class given is cell-based, CHO.
The target in assay [8] is T1, Mu-type opioid receptor. The assay can be described thus: biochemical. The class given is cell-based, CHO. This is another data set of the same source.
Assay [9] deals with T1, Mu-type opioid receptor. The assay can be described thus: biochemical. The assay is classed as cell-based, CHO. This is another data set of the same source.
Assay [10] has as its target T2, Kappa-type opioid receptor. The assay can be described thus: Displacement of [125I]-IBNtxA from KOR-1 expressed in CHO cells. The assay is classed as cell-based.
Assay [11] addresses T2, Kappa-type opioid receptor. Description: Displacement of [125I]-IBNalA from KOR-1 expressed in CHO cells. The assay is classed as cell-based.

Molecules are shown by their SMILES.

T2 sequence (P41145 whole entry): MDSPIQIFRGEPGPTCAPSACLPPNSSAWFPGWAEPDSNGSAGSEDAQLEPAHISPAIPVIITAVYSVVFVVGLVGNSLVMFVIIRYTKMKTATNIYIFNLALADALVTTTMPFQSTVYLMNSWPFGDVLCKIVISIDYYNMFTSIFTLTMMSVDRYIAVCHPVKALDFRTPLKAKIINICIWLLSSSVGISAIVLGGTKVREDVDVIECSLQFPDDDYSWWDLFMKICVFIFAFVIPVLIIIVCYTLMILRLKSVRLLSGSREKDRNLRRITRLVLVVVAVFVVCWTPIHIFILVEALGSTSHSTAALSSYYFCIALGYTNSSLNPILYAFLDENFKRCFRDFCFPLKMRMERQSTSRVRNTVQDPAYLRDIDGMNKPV
T3 sequence (P41143 whole entry): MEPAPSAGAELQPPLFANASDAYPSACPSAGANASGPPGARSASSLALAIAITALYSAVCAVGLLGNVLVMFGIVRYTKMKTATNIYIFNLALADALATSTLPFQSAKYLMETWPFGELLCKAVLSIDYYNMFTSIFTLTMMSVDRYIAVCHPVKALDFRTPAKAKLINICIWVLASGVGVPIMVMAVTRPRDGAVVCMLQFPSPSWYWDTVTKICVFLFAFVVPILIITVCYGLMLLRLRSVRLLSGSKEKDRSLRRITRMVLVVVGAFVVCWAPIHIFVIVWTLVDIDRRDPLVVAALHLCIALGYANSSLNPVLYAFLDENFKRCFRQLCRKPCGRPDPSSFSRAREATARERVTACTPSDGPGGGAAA
T1 sequence (P35372 whole entry): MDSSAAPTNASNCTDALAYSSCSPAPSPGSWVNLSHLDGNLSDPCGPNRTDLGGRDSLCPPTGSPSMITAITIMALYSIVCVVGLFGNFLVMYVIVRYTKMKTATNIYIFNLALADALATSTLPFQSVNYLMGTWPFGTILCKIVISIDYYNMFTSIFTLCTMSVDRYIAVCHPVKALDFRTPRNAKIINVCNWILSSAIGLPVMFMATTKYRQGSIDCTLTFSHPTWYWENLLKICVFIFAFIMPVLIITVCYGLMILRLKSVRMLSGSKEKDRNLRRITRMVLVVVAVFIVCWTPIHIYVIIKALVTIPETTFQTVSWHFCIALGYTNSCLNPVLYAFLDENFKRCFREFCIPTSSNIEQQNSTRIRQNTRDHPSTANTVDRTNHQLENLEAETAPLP

The term Ki denotes the equilibrium dissociation constant of an inhibitor or competing ligand from its target. A high value points to weaker binding. For `C=CCN1CC[C@]23c4c5ccc(O)c4O[C@H]2[C@H](NC(=O)c2cccc(I)c2)CC[C@@]3(O)[C@H]1C5`, the Ki worked out at 0.7 nM in assay [1], 0.08 nM in assay [2] and 2.55 nM in assay [3]. In addition, the Bmax in assay [4] stood at 1.18 pmol/mg; in assay [5] it was 1.15 pmol/mg; in assay [6], 2.7 pmol/mg.

Consider `C=CCN1CC[C@]23CCCC[C@H]2[C@H]1Cc1ccc(O)cc13` [LEVALLORPHAN], for which the Ki in [7] was determined as 1.29 nM; in [8], 1.69 nM; in assay [9], 0.48 nM.

The term Kd denotes a measure of binding affinity in units of concentration. Low values mean tighter binding, high ones weaker binding. Consider `C=CCN1CC[C@]23c4c5ccc(O)c4O[C@H]2[C@H](NC(=O)c2cccc([125I])c2)CC[C@@]3(O)[C@H]1C5`, for which the Kd stood at 0.22 nM in [4], 0.05 nM in assay [5] and 2.5 nM in [6].

As to `O=C(N[C@@H]1CC[C@@]2(O)[C@H]3Cc4ccc(O)c5c4[C@@]2(CCN3CC2CC2)[C@H]1O5)c1cccc(I)c1`, the figures for the Ki in assay [1], in assay [2] and in [3] were 2.5 nM, 0.23 nM and 0.58 nM, respectively. The results for the Bmax in assay [4], in [5] and in assay [6] were 3.81 pmol/mg, 0.57 pmol/mg and 0.96 pmol/mg, respectively.

Consider `CN1CC[C@]23c4c5ccc(O)c4O[C@H]2[C@H](NC(=O)c2cccc([125I])c2)CC[C@@]3(O)[C@H]1C5`, for which the Kd in assay [4] turned out to be 0.08 nM.

Consider `CN1CC[C@]23c4c5ccc(O)c4O[C@H]2[C@H](NC(=O)c2cccc(I)c2)CC[C@@]3(O)[C@H]1C5`, for which the figures for the Ki in assay [1] and in assay [2] were 1.75 nM and 9 nM, respectively. In assay [4], the Bmax amounted to 1.49 pmol/mg.

In the case of `O=C(N[C@@H]1CC[C@@]2(O)[C@H]3Cc4ccc(O)c5c4[C@@]2(CCN3CC2CC2)[C@H]1O5)c1cccc([125I])c1`, the Kd in [4] was determined as 0.11 nM; in assay [5] it was 0.027 nM; in assay [6], 0.24 nM.

`N=C(N)Nc1ccc2[nH]c3c(c2c1)C[C@@]1(O)[C@H]2Cc4ccc(O)c5c4[C@@]1(CCN2CC1CC1)[C@H]3O5` [GUANIDINONALTRINDOLE]: the figures for the inhibition constant Ki in [10] and in [11] were 0.15 nM and 0.19 nM, respectively.
